Tested on: U2OS
Test: Multiplex assay against U2OS
Type: toxicity, cell-based
Conditions: human
Outline: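 On a CQ1 microscope at 37°C and 5% CO2, live cells were imaged after compound addition. They had been stained at seeding with Hoechst33342, BioTracker Green Microtubule Cytoskeleton Dye, MitoTracker Red and Annexin V Alexa Fluor 680. CellPathfinder machine-learning gating assigned cells to Hoechst high-intensity objects or normal cells, normal cells to healthy, pyknosed or fragmented nuclei, and pyknosed cells to mitotic or apoptotic. Tubulin, mitochondrial-mass and membrane-permeability phenotypes are per cents of healthy-nucleus cells.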

[1] = 12 h, 1 µM, compound concentration 1 uM, replicate 1
[2] = 12 h, 1 µM, compound concentration 1 uM, replicate 2
[3] = 12 h, 10 µM, compound concentration 10 uM, replicate 1
[4] = 12 h, 10 µM, compound concentration 10 uM, replicate 2
[5] = 24 h, 1 µM, compound concentration 1 uM, replicate 1
[6] = 24 h, 1 µM, compound concentration 1 uM, replicate 2
[7] = 24 h, 10 µM, compound concentration 10 uM, replicate 1
[8] = 24 h, 10 µM, compound concentration 10 uM, replicate 2
[9] = 48 h, 1 µM, compound concentration 1 uM, replicate 1
[10] = 48 h, 1 µM, compound concentration 1 uM, replicate 2
[11] = 48 h, 10 µM, compound concentration 10 uM, replicate 1
[12] = 48 h, 10 µM, compound concentration 10 uM, replicate 2

Structure (SMILES): CCNC1(C(N)=O)CCN(c2ncnc3c2nc(-c2ccccc2Cl)n3-c2ccc(Cl)cc2)CC1 [OTENABANT]
- Population Apoptotic (%) [1]: 77%
- Population Fragmented Nuclei (%) [1]: 30%
- Population Healthy Nuclei (%) [1]: 60%
- Population Hoechst High Intensity Objects (%) [1]: 3%
- Population Membrane Permeable-Phenotype (%) [1]: 13%
- Population Mitochondria Different-Phenotype (%) [1]: 7%
- Population Mitotic Cells (%) [1]: 22%
- Population Normal (%) [1]: 96%
- Population Pyknosed Nuclei (%) [1]: 9%
- Population Tubulin-Different-Phenotype (%) [1]: 4%
- Total Cell Count [1]: 254
- Population Apoptotic (%) [2]: 85%
- Population Fragmented Nuclei (%) [2]: 17%
- Population Healthy Nuclei (%) [2]: 74%
- Population Hoechst High Intensity Objects (%) [2]: 2%
- Population Membrane Permeable-Phenotype (%) [2]: 11%
- Population Mitochondria Different-Phenotype (%) [2]: 22%
- Population Mitotic Cells (%) [2]: 14%
- Population Normal (%) [2]: 97%
- Population Pyknosed Nuclei (%) [2]: 7%
- Population Tubulin-Different-Phenotype (%) [2]: 10%
- Total Cell Count [2]: 93
- Population Apoptotic (%) [3]: 58%
- Population Fragmented Nuclei (%) [3]: 31%
- Population Healthy Nuclei (%) [3]: 48%
- Population Hoechst High Intensity Objects (%) [3]: 6%
- Population Membrane Permeable-Phenotype (%) [3]: 81%
- Population Mitochondria Different-Phenotype (%) [3]: 63%
- Population Mitotic Cells (%) [3]: 41%
- Population Normal (%) [3]: 93%
- Population Pyknosed Nuclei (%) [3]: 19%
- Population Tubulin-Different-Phenotype (%) [3]: 89%
- Total Cell Count [3]: 211
- Population Apoptotic (%) [4]: 70%
- Population Fragmented Nuclei (%) [4]: 21%
- Population Healthy Nuclei (%) [4]: 60%
- Population Hoechst High Intensity Objects (%) [4]: 0%
- Population Membrane Permeable-Phenotype (%) [4]: 65%
- Population Mitochondria Different-Phenotype (%) [4]: 73%
- Population Mitotic Cells (%) [4]: 30%
- Population Normal (%) [4]: 99%
- Population Pyknosed Nuclei (%) [4]: 18%
- Population Tubulin-Different-Phenotype (%) [4]: 76%
- Total Cell Count [4]: 112
- Population Apoptotic (%) [5]: 79%
- Population Fragmented Nuclei (%) [5]: 26%
- Population Healthy Nuclei (%) [5]: 61%
- Population Hoechst High Intensity Objects (%) [5]: 3%
- Population Membrane Permeable-Phenotype (%) [5]: 11%
- Population Mitochondria Different-Phenotype (%) [5]: 5%
- Population Mitotic Cells (%) [5]: 20%
- Population Normal (%) [5]: 96%
- Population Pyknosed Nuclei (%) [5]: 11%
- Population Tubulin-Different-Phenotype (%) [5]: 7%
- Total Cell Count [5]: 308
- Population Apoptotic (%) [6]: 80%
- Population Fragmented Nuclei (%) [6]: 24%
- Population Healthy Nuclei (%) [6]: 62%
- Population Hoechst High Intensity Objects (%) [6]: 4%
- Population Membrane Permeable-Phenotype (%) [6]: 15%
- Population Mitochondria Different-Phenotype (%) [6]: 15%
- Population Normal (%) [6]: 95%
- Population Pyknosed Nuclei (%) [6]: 13%
- Population Tubulin-Different-Phenotype (%) [6]: 5%
- Total Cell Count [6]: 120
- Population Apoptotic (%) [7]: 69%
- Population Fragmented Nuclei (%) [7]: 29%
- Population Healthy Nuclei (%) [7]: 49%
- Population Hoechst High Intensity Objects (%) [7]: 3%
- Population Membrane Permeable-Phenotype (%) [7]: 55%
- Population Mitochondria Different-Phenotype (%) [7]: 75%
- Population Mitotic Cells (%) [7]: 30%
- Population Normal (%) [7]: 96%
- Population Pyknosed Nuclei (%) [7]: 20%
- Population Tubulin-Different-Phenotype (%) [7]: 78%
- Total Cell Count [7]: 218
- Population Apoptotic (%) [8]: 80%
- Population Fragmented Nuclei (%) [8]: 28%
- Population Healthy Nuclei (%) [8]: 53%
- Population Membrane Permeable-Phenotype (%) [8]: 47%
- Population Mitochondria Different-Phenotype (%) [8]: 72%
- Population Mitotic Cells (%) [8]: 20%
- Population Pyknosed Nuclei (%) [8]: 18%
- Population Tubulin-Different-Phenotype (%) [8]: 62%
- Total Cell Count [8]: 137
- Population Apoptotic (%) [9]: 86%
- Population Fragmented Nuclei (%) [9]: 24%
- Population Healthy Nuclei (%) [9]: 64%
- Population Hoechst High Intensity Objects (%) [9]: 1%
- Population Membrane Permeable-Phenotype (%) [9]: 7%
- Population Mitochondria Different-Phenotype (%) [9]: 4%
- Population Mitotic Cells (%) [9]: 13%
- Population Normal (%) [9]: 98%
- Population Pyknosed Nuclei (%) [9]: 10%
- Population Tubulin-Different-Phenotype (%) [9]: 3%
- Total Cell Count [9]: 416
- Population Apoptotic (%) [10]: 52%
- Population Fragmented Nuclei (%) [10]: 16%
- Population Healthy Nuclei (%) [10]: 69%
- Population Hoechst High Intensity Objects (%) [10]: 4%
- Population Membrane Permeable-Phenotype (%) [10]: 13%
- Population Mitochondria Different-Phenotype (%) [10]: 10%
- Population Mitotic Cells (%) [10]: 47%
- Population Normal (%) [10]: 95%
- Population Pyknosed Nuclei (%) [10]: 14%
- Population Tubulin-Different-Phenotype (%) [10]: 9%
- Total Cell Count [10]: 137
- Population Apoptotic (%) [11]: 86%
- Population Fragmented Nuclei (%) [11]: 32%
- Population Healthy Nuclei (%) [11]: 43%
- Population Hoechst High Intensity Objects (%) [11]: 7%
- Population Membrane Permeable-Phenotype (%) [11]: 49%
- Population Mitochondria Different-Phenotype (%) [11]: 55%
- Population Mitotic Cells (%) [11]: 13%
- Population Normal (%) [11]: 92%
- Population Pyknosed Nuclei (%) [11]: 23%
- Population Tubulin-Different-Phenotype (%) [11]: 51%
- Total Cell Count [11]: 269
- Population Apoptotic (%) [12]: 80%
- Population Fragmented Nuclei (%) [12]: 29%
- Population Healthy Nuclei (%) [12]: 45%
- Population Hoechst High Intensity Objects (%) [12]: 10%
- Population Membrane Permeable-Phenotype (%) [12]: 43%
- Population Mitochondria Different-Phenotype (%) [12]: 66%
- Population Mitotic Cells (%) [12]: 20%
- Population Normal (%) [12]: 89%
- Population Pyknosed Nuclei (%) [12]: 24%
- Population Tubulin-Different-Phenotype (%) [12]: 49%
- Total Cell Count [12]: 138

Source: ChEMBL document CHEMBL5058577, “EUbOPEN Chemogenomics Library 2 (Multiplex)” (2022)
